From PubChem BioAssay AID623968 (The Scripps Research Institute Molecular Screening Center, 2012)
Activity calls are given as the source filed them.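 The calls were made as follows: active = compounds cutting HCV replicon RNA in liver cells with IC50 no higher than 50000 nM; inactive = the rest.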

System: Huh 7.5 HCV Rluc replicon, HCV RNA qRT-PCR, 72 h
Test: effect on HCV RNA in replicon cells – RT-PCR, Huh 7.5 Rluc replicon cells, orthogonal assay for HCV NS3 helicase inhibitor project, late-stage follow-up (AID 623968)
Summary of the method: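 material = Huh 7.5 human hepatoma cells carrying HCV Rluc replicon | times = 72 h compound exposure at 37 °C, 5% CO2 | technique = One-step TaqMan qRT-PCR of HCV 5'UTR, 1 µg total RNA input | read-out = IC50 from fitted curve of rRNA-normalized HCV RNA versus DMSO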

SMILES: Cc1ccc2nc(-c3ccc4nc(-c5ccc(NC(=O)c6cc(C(F)(F)F)cc(C(F)(F)F)c6)cc5)sc4c3)sc2c1S(=O)(=O)O
- IC50: 5 µM

SMILES: Cc1ccc2nc(-c3ccc4nc(-c5ccc(NC(=O)c6cccc(Cl)c6)cc5)sc4c3)sc2c1S(=O)(=O)O
- IC50: > 25 µM (inactive)
